Results from ChEMBL document CHEMBL1124493, “Synthesis and tumor uptake of 5-82Br- and 5-131I-labeled 5-halo-1-(2-fluoro-2-deoxy-beta-D-ribofuranosyl)uracils” (J Med Chem, 1989).

What was measured:
[1] = tested on: Mus musculus; experiment: Biodistribution of intravenously injected [131I]-labeled compound in blood of BDF1 female mice bearing subcutaneous Lewis lung carcinoma after 0.25 hours; type: ADME, organism-based; conditions: in vivo, iv
Procedure, shortened: (§1)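 Female BDF1 mice bearing subcutaneous Lewis lung carcinoma received a single intravenous dose of 0.5-1.8 μg of the 131I-labeled nucleoside (55-110 kBq). They were sacrificed at set times, and tissues were weighed wet and γ-counted. Activity is expressed as percent of injected dose per gram of wet tissue, given as mean ± standard deviation for six animals.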

[2] = tested on: Mus musculus; experiment: Biodistribution of intravenously injected [131I]-labeled compound in kidney of BDF1 female mice bearing subcutaneous Lewis lung carcinoma after 0.25 hours; type: ADME, organism-based; conditions: in vivo, iv; procedure, shortened: as §1
[3] = tested on: Mus musculus; experiment: Biodistribution of intravenously injected [131I]-labeled compound in bone of BDF1 female mice bearing subcutaneous Lewis lung carcinoma after 0.25 hours; type: ADME, organism-based, Bone element; conditions: in vivo, iv; procedure, shortened: as §1
[4] = tested on: Mus musculus; experiment: Biodistribution of intravenously injected [131I]-labeled compound in gut of BDF1 female mice bearing subcutaneous Lewis lung carcinoma after 1 hours; type: ADME, organism-based; conditions: in vivo, iv; procedure, shortened: as §1
[5] = tested on: Mus musculus; experiment: Biodistribution of intravenously injected [131I]-labeled compound in lung of BDF1 female mice bearing subcutaneous Lewis lung carcinoma after 8 hours; type: ADME, organism-based; conditions: in vivo, iv; procedure, shortened: as §1
[6] = tested on: Mus musculus; experiment: Biodistribution of intravenously injected [131I]-labeled compound in kidney of BDF1 female mice bearing subcutaneous Lewis lung carcinoma after 0.5 hours; type: ADME, organism-based; conditions: in vivo, iv; procedure, shortened: as §1
[7] = tested on: Mus musculus; experiment: Biodistribution of intravenously injected [131I]-labeled compound in stomach of BDF1 female mice bearing subcutaneous Lewis lung carcinoma after 0.50 hours; type: ADME, organism-based; conditions: in vivo, iv, 0.5 h
Procedure, shortened: (§2)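 Female BDF1 mice with subcutaneous Lewis lung carcinoma given i.v. 0.5-1.8 μg of 131I-labeled nucleoside (55-110 kBq). Killed at set times. Tissues weighed wet and γ-counted. Radioactivity expressed as percent injected dose per gram wet tissue, mean ± SD of six animals.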

[8] = tested on: Mus musculus; experiment: Biodistribution of intravenously injected [131I]-labeled compound in spleen of BDF1 female mice bearing subcutaneous Lewis lung carcinoma after 8 hours; type: ADME, organism-based; conditions: in vivo, iv; procedure, shortened: as §2
[9] = tested on: Mus musculus; experiment: Biodistribution of intravenously injected [131I]-labeled compound in blood of BDF1 female mice bearing subcutaneous Lewis lung carcinoma after 24 hours; type: ADME, organism-based; conditions: in vivo, iv; procedure, shortened: as §1
[10] = tested on: Mus musculus; experiment: Biodistribution of intravenously injected [131I]-labeled compound in liver of BDF1 female mice bearing subcutaneous Lewis lung carcinoma after 24 hours; type: ADME, organism-based; conditions: in vivo, iv; procedure, shortened: as §1
[11] = tested on: Mus musculus; experiment: Biodistribution of intravenously injected [131I]-labeled compound in liver of BDF1 female mice bearing subcutaneous Lewis lung carcinoma after 4 hours; type: ADME, organism-based; conditions: in vivo, iv; procedure, shortened: as §1
[12] = tested on: Mus musculus; experiment: Biodistribution of intravenously injected [131I]-labeled compound in liver of BDF1 female mice bearing subcutaneous Lewis lung carcinoma after 1 hours; type: ADME, organism-based; conditions: in vivo, iv; procedure, shortened: as §1
[13] = tested on: Mus musculus; experiment: Biodistribution of intravenously injected [131I]-labeled compound in skin of BDF1 female mice bearing subcutaneous Lewis lung carcinoma after 24 hours; type: ADME, organism-based, Zone of skin; conditions: in vivo, iv; procedure, shortened: as §2
[14] = tested on: Mus musculus; experiment: Biodistribution of intravenously injected [131I]-labeled compound in skin of BDF1 female mice bearing subcutaneous Lewis lung carcinoma after 8 hours; type: ADME, organism-based, Zone of skin; conditions: in vivo, iv; procedure, shortened: as §2
[15] = tested on: Mus musculus; experiment: Biodistribution of intravenously injected [131I]-labeled compound in gut of BDF1 female mice bearing subcutaneous Lewis lung carcinoma after 0.25 hours; type: ADME, organism-based; conditions: in vivo, iv; procedure, shortened: as §1
[16] = tested on: Mus musculus; experiment: Biodistribution of intravenously injected [131I]-labeled compound in lung of BDF1 female mice bearing subcutaneous Lewis lung carcinoma after 24 hours; type: ADME, organism-based; conditions: in vivo, iv; procedure, shortened: as §1
[17] = tested on: Mus musculus; experiment: Biodistribution of intravenously injected [131I]-labeled compound in gut of BDF1 female mice bearing subcutaneous Lewis lung carcinoma after 8 hours; type: ADME, organism-based; conditions: in vivo, iv; procedure, shortened: as §1
[18] = tested on: Mus musculus; experiment: Biodistribution of intravenously injected [131I]-labeled compound in lung of BDF1 female mice bearing subcutaneous Lewis lung carcinoma after 4 hours; type: ADME, organism-based; conditions: in vivo, iv; procedure, shortened: as §1
[19] = tested on: Mus musculus; experiment: Biodistribution of intravenously injected [131I]-labeled compound in bone of BDF1 female mice bearing subcutaneous Lewis lung carcinoma after 24 hours; type: ADME, organism-based, Bone element; conditions: in vivo, iv; procedure, shortened: as §1
[20] = tested on: Mus musculus; experiment: Biodistribution of intravenously injected [131I]-labeled compound in spleen of BDF1 female mice bearing subcutaneous Lewis lung carcinoma after 24 hours; type: ADME, organism-based; conditions: in vivo, iv; procedure, shortened: as §2
[21] = tested on: Mus musculus; experiment: Biodistribution of intravenously injected [131I]-labeled compound in stomach of BDF1 female mice bearing subcutaneous Lewis lung carcinoma after 1 hours; type: ADME, organism-based; conditions: in vivo, iv; procedure, shortened: as §2
[22] = tested on: Mus musculus; experiment: Biodistribution of intravenously injected [131I]-labeled compound in stomach of BDF1 female mice bearing subcutaneous Lewis lung carcinoma after 0.25 hours; type: ADME, organism-based; conditions: in vivo, iv; procedure, shortened: as §2
[23] = tested on: Mus musculus; experiment: Biodistribution of intravenously injected [82Br]-labeled compound in muscle of BDF1 female mice bearing subcutaneous Lewis lung carcinoma after 24 hours; type: ADME, organism-based, Muscle tissue; conditions: in vivo, iv
Procedure, shortened: (§3)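 Female BDF1 mice with subcutaneous Lewis lung carcinoma given an iv injection of [82Br]-labelled nucleoside, 47-130 μg carrying 20-60 kBq 82Br. Tissues were excised, weighed wet and γ-counted. Values are percent injected dose per gram of wet tissue, mean ± standard deviation of six animals, with organ-to-tumour ratios derived.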

[24] = tested on: Mus musculus; experiment: Biodistribution of intravenously injected [82Br]-labeled compound in bone of BDF1 female mice bearing subcutaneous Lewis lung carcinoma after 0.25 hours; type: ADME, organism-based, Bone element; conditions: in vivo, iv
Procedure, shortened: (§4)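 82Br-labeled nucleoside given intravenously to female BDF1 mice bearing subcutaneous Lewis lung carcinoma, at 47-130 μg carrying 20-60 kBq. Mice sacrificed at each time point. Wet-weighed tissues γ-counted. Values are percent injected dose per gram wet tissue, mean ± SD, n = 6.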

[25] = tested on: Mus musculus; experiment: Biodistribution of intravenously injected [82Br]-labeled compound in kidney of BDF1 female mice bearing subcutaneous Lewis lung carcinoma after 8 hours; type: ADME, organism-based; conditions: in vivo, iv; procedure, shortened: as §3
[26] = tested on: Mus musculus; experiment: Biodistribution of intravenously injected [82Br]-labeled compound in blood of BDF1 female mice bearing subcutaneous Lewis lung carcinoma after 4 hours; type: ADME, organism-based; conditions: in vivo, iv; procedure, shortened: as §4
[27] = tested on: Mus musculus; experiment: Biodistribution of intravenously injected [82Br]-labeled compound in tumor of BDF1 female mice bearing subcutaneous Lewis lung carcinoma after 2 hours; type: ADME, organism-based; conditions: in vivo, iv
[28] = tested on: Mus musculus; experiment: Biodistribution of intravenously injected [82Br]-labeled compound in lung of BDF1 female mice bearing subcutaneous Lewis lung carcinoma after 8 hours; type: ADME, organism-based; conditions: in vivo, iv; procedure, shortened: as §3
[29] = tested on: Mus musculus; experiment: Biodistribution of intravenously injected [82Br]-labeled compound in liver of BDF1 female mice bearing subcutaneous Lewis lung carcinoma after 4 hours; type: ADME, organism-based; conditions: in vivo, iv; procedure, shortened: as §3
[30] = tested on: Mus musculus; experiment: Biodistribution of intravenously injected [82Br]-labeled compound in spleen of BDF1 female mice bearing subcutaneous Lewis lung carcinoma after 0.50 hours; type: ADME, organism-based; conditions: in vivo, iv, 0.5 h; procedure, shortened: as §3
[31] = tested on: Mus musculus; experiment: Biodistribution of intravenously injected [82Br]-labeled compound in stomach of BDF1 female mice bearing subcutaneous Lewis lung carcinoma after 0.50 hours; type: ADME, organism-based; conditions: in vivo, iv, 0.5 h
[32] = tested on: Mus musculus; experiment: Biodistribution of intravenously injected [82Br]-labeled compound in stomach of BDF1 female mice bearing subcutaneous Lewis lung carcinoma after 0.25 hours; type: ADME, organism-based; conditions: in vivo, iv
[33] = tested on: Mus musculus; experiment: Biodistribution of intravenously injected [82Br]-labeled compound in heart of BDF1 female mice bearing subcutaneous Lewis lung carcinoma after 4 hours; type: ADME, organism-based; conditions: in vivo, iv; procedure, shortened: as §3
[34] = tested on: Mus musculus; experiment: Biodistribution of intravenously injected [82Br]-labeled compound in kidney of BDF1 female mice bearing subcutaneous Lewis lung carcinoma after 2 hours; type: ADME, organism-based; conditions: in vivo, iv; procedure, shortened: as §3
[35] = tested on: Mus musculus; experiment: Biodistribution of intravenously injected [82Br]-labeled compound in kidney of BDF1 female mice bearing subcutaneous Lewis lung carcinoma after 24 hours; type: ADME, organism-based; conditions: in vivo, iv; procedure, shortened: as §3
[36] = tested on: Mus musculus; experiment: Biodistribution of intravenously injected [82Br]-labeled compound in skin of BDF1 female mice bearing subcutaneous Lewis lung carcinoma after 2 hours; type: ADME, organism-based, Zone of skin; conditions: in vivo, iv; procedure, shortened: as §3
[37] = tested on: Mus musculus; experiment: Biodistribution of intravenously injected [82Br]-labeled compound in muscle of BDF1 female mice bearing subcutaneous Lewis lung carcinoma after 2 hours; type: ADME, organism-based, Muscle tissue; conditions: in vivo, iv; procedure, shortened: as §3
[38] = tested on: Mus musculus; experiment: Biodistribution of intravenously injected [82Br]-labeled compound in blood of BDF1 female mice bearing subcutaneous Lewis lung carcinoma after 2 hours; type: ADME, organism-based; conditions: in vivo, iv; procedure, shortened: as §4

Which results are given for O=c1[nH]c(=O)n([C@@H]2O[C@H](CO)[C@@H](O)[C@H]2F)cc1I?
Injected dose/g [1]: 19%; Injected dose/g [2]: 21.1%; Injected dose/g [3]: 2.4%; Injected dose/g [4]: 2.5%; Injected dose/g [5]: 2.6%; Injected dose/g [6]: 18.5%; Injected dose/g [7]: 4.6%; Injected dose/g [8]: 1%; Injected dose/g [9]: 0.16%; Injected dose/g [10]: 0.1%; Injected dose/g [11]: 2.6%; Injected dose/g [12]: 3.6%; Injected dose/g [13]: 0.1%; Injected dose/g [14]: 2.1%; Injected dose/g [15]: 3.1%; Injected dose/g [16]: 0.1%; Injected dose/g [17]: 1.3%; Injected dose/g [18]: 4.5%; Injected dose/g [19]: 0.07%; Injected dose/g [20]: 0.5%; Injected dose/g [21]: 4.5%; Injected dose/g [22]: 3.7%

What does the source list for O=c1[nH]c(=O)n([C@H]2O[C@@H](CO)[C@H](O)[C@H]2F)cc1Br?
Injected dose/g [23]: 0.09%; Injected dose/g [24]: 0.52%; Injected dose/g [25]: 0.53%; Injected dose/g [26]: 0.6%; Injected dose/g [27]: 0.57%; Injected dose/g [28]: 0.46%; Injected dose/g [29]: 0.23%; Injected dose/g [30]: 0.59%; Injected dose/g [31]: 0.79%; Injected dose/g [32]: 1.29%; Injected dose/g [33]: 0.49%; Injected dose/g [34]: 0.71%; Injected dose/g [35]: 0.36%; Injected dose/g [36]: 0.39%; Injected dose/g [37]: 0.19%; Injected dose/g [38]: 0.79%
